# Measured values collected from several papers.
# Protocols differ between the studies behind these lines.
# Target: cGMP-dependent protein kinase 2 (PRKG2, Homo sapiens, UniProt Q13237)
# Sequence (Q13237 1-762, as in one of the studies): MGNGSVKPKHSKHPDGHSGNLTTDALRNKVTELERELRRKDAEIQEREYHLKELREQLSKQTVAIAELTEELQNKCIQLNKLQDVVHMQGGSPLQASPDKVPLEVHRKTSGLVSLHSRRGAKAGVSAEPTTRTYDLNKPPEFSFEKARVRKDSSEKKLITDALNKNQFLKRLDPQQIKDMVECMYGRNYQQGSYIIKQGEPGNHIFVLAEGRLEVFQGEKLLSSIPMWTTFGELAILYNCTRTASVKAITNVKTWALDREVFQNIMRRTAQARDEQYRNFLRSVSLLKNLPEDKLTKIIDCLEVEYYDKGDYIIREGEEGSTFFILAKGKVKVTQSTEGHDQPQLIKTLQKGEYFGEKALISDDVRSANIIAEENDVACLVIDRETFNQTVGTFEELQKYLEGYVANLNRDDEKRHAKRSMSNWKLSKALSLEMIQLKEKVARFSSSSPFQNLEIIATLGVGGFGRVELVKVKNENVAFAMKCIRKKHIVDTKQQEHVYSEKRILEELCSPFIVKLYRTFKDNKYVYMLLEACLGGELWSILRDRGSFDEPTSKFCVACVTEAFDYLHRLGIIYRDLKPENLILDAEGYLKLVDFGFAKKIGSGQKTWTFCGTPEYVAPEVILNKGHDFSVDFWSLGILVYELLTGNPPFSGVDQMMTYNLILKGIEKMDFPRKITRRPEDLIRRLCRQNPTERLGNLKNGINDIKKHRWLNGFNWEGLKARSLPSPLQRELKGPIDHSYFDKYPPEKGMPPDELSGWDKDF
SMILES,assay,conditions,quantity,value
Cc1nn(C)cc1-c1nc2c(N3CCN(Cc4ccc(Cl)cc4)CC3)c(Cl)cnc2[nH]1,"binding, competition with immobilised ligand",1 µM,remaining binding,92%
Nc1ncc(-c2nc(N3CCOCC3)nc(N3CCOCC3)n2)c(C(F)F)n1,"binding, competition with immobilised ligand",10 µM,remaining binding,90%
O=c1[nH]c2ccccc2n1C1CCN(Cc2ccc(-c3[nH]c4cc5ncnc5cc4nc3-c3ccccc3)cc2)CC1,cell-free assay,0.5 µM,remaining signal,96.8%
Cn1cncc1[C@](O)(COc1ccc(C#N)cc1-c1ccc(OC(F)(F)F)cc1)c1ccc(C#N)cc1,"cell-free assay, competition with immobilised ligand",1 µM,remaining binding,100%
CC(C)(C)c1cc(C=C(C#N)C#N)cc(Br)c1O,"enzyme activity, inhibitor",0.5 µM,remaining activity,87.6%
Cn1cc(-c2cccc(N3CCc4c(sc5c4CC(C)(C)C5)C3=O)c2CO)cc(Nc2ccncn2)c1=O,"enzyme activity, inhibitor",1 µM,inhibition,2%
N#CC1(c2ccccn2)CCN(Cc2cc(C(=O)O)c(=O)n3ccccc23)CC1,"cell-free assay, competition with immobilised ligand",1 µM,remaining binding,95%
Cn1cc(-c2cc(F)cc(N3CCn4c(cc5c4CCCC5)C3=O)c2CO)cc(Nc2ccc(N3CCN(C4COC4)CC3)cn2)c1=O,"enzyme activity, inhibitor",0.1 µM,inhibition,11%
COc1ncccc1-c1cnn2ccc(N3CCN(C(=O)OC(C)C)CC3)nc12,"binding, competition with immobilised ligand",1 µM,remaining binding,88%
